{"data": "Experimental data pooled from the literature", "target": "Mitogen-activated protein kinase 3 (MAPK3, Homo sapiens, UniProt P27361)", "note": "Each line is one published result; the experiments were not run side by side."}
{"SMILES": "CC#CC(=O)N1CCC[C@H]1c1nc(-c2ccc(C(=O)Nc3ccccn3)cc2)c2c(N)nccn12", "assay": "enzyme activity, inhibitor", "setting": "1 µM", "endpoint": "inhibition", "value": "12%"}
{"SMILES": "CCCCC(=O)Nc1ccc(-c2ccc3ncn(CCC)c(=O)c3c2)cn1", "assay": "binding, competition with immobilised ligand", "setting": "0.5 µM", "endpoint": "remaining binding", "value": "97%"}
{"SMILES": "N#Cc1ccc(NC(=O)Nc2ccccc2)cc1", "assay": "cell-free assay, competition with immobilised ligand", "setting": "25 µM", "endpoint": "remaining binding", "value": "100%"}
{"SMILES": "C=CC(=O)N1CCC[C@@H](n2nc(-c3ccc(Oc4ccccc4)cc3)c3c(N)ncnc32)C1", "assay": "enzyme activity, inhibitor", "setting": "1 µM", "endpoint": "inhibition", "value": "3%"}
{"SMILES": "Cc1cc(O)c(-c2ccc([C@@H](C)CN(C)C)cc2)c2c1[nH]c(=O)c1sccc12", "assay": "enzyme activity, inhibitor", "setting": "0.1 µM", "endpoint": "inhibition", "value": "15.1%"}
{"SMILES": "O=C(O)CCC(=O)OCCN(Cc1ccc(Oc2ccc([N+](=O)[O-])cc2)cc1)C(=O)C(Cl)Cl", "assay": "enzyme activity, inhibitor, ADP detection", "setting": "10 µM", "endpoint": "inhibition", "value": "49.3%"}
{"SMILES": "C[C@H]1CC[C@H](n2c3cnccc3c3cnc(Nc4ccc5c(n4)CCN(C(=O)CO)C5)nc32)CC1", "assay": "cell-free assay", "setting": "1 µM", "endpoint": "remaining signal", "value": "100%"}
{"SMILES": "c1ccc(-c2ccc3c(c2)NC(C2Nc4cc(-c5ccccc5)ccc4O2)O3)cc1 (stereo not shown)", "assay": "enzyme activity, inhibitor, ADP detection", "setting": "10 µM", "endpoint": "inhibition", "value": "54.7%"}
{"SMILES": "Cc1ccc(NC(=O)c2ccnc(C(F)(F)F)c2)cc1-c1cc(OCCO)nc(N2CCOCC2)c1", "assay": "binding", "setting": "1 µM", "endpoint": "remaining binding", "value": "100%"}
{"SMILES": "C#Cc1cc(-c2cc(Nc3nc(N[C@@H](C)c4ccc(F)cn4)ncc3Cl)n[nH]2)ccc1C=O", "assay": "enzyme activity, inhibitor", "setting": "0.2 µM", "endpoint": "inhibition", "value": "5.48%"}
